Published values pooled from the literature.
Converted amounts (≈) assume the structure as drawn.

| Compound | organism | effect on | technique | strain | tested at | measurement | result |
| --- | --- | --- | --- | --- | --- | --- | --- |
| O=C(O)CN1C(=O)/C(=C/c2ccc(-c3ccc(N(c4ccccc4)c4ccccc4)cc3)c3ccccc23)NC1=S | Micrococcus luteus | microbial killing | broth dilution | ATCC10240 |  | MBC | > 1000 µg/mL |
| Cc1ccc(C(C)C)cc1OCc1cn(-c2ccc(C(=O)O)cc2)nn1 | Escherichia coli | microbial growth | broth dilution | ATCC25922 |  | IC50 | 15.3 µg/mL (≈ 43.5 µM) |
| CC(C)c1nn(-c2nc3ccc(Cl)cc3s2)c2c1C(=O)c1ccccc1-2 | Staphylococcus aureus | microbial growth | well diffusion | NCIM5021 | 250 µg/mL | inhibition zone | 11 mm |
| O=C(O)CN1C(=O)/C(=C/c2ccc(-c3ccc(N(c4ccccc4)c4ccccc4)cc3)cc2)NC1=S | Micrococcus luteus | microbial killing | broth dilution | ATCC10240 |  | MBC | 31.3 µg/mL (≈ 61.9 µM) |
| Cc1nn(-c2nc3ccc(Cl)cc3s2)c2c1C(=O)c1ccccc1-2 | Staphylococcus aureus | microbial growth | well diffusion | NCIM5021 | 125 µg/mL | inhibition zone | 10 mm |
| O=C1NC(=S)N/C1=C\c1ccc(-c2ccc(N(c3ccccc3)c3ccccc3)cc2)cc1 | Micrococcus luteus | microbial killing | broth dilution | ATCC10240 |  | MBC | > 1000 µg/mL |
| Cc1ccc(C(C)C)cc1OS(=O)(=O)c1ccc([N+](=O)[O-])cc1 | Escherichia coli | microbial growth | broth dilution | ATCC25922 |  | IC50 | 176 µg/mL (≈ 525 µM) |
| O=C(Nc1cccc(Cl)c1)Nc1ncc(CCNc2ncnc3ccsc23)s1 | Staphylococcus aureus | microbial growth |  | NCTC8325 |  | MIC | > 30 µM |
| O=C(O)c1ccc(-n2cc(COC3=CC(=O)c4ccccc4C3=O)nn2)cc1 | Escherichia coli | microbial growth | broth dilution | ATCC25922 |  | IC50 | 22.6 µg/mL (≈ 60.1 µM) |
| CO[C@@H](C(=O)N1Cc2[nH]nc(NC(=O)c3ccc(N4CCN(C)CC4)cc3)c2C1)c1ccccc1 | Staphylococcus aureus | microbial growth |  | NCTC8325 |  | MIC | > 30 µM |
| Cc1nn(-c2nc3ccc(Br)cc3s2)c2c1C(=O)c1ccccc1-2 | Staphylococcus aureus | microbial growth | well diffusion | NCIM5021 | 125 µg/mL | inhibition zone | 10 mm |
| O=C(O)CN1C(=O)/C(=C/c2c3ccccc3c(-c3ccc(N(c4ccccc4)c4ccccc4)cc3)c3ccccc23)NC1=S | Micrococcus luteus | microbial killing | broth dilution | ATCC10240 |  | MBC | > 1000 µg/mL |
| Cc1ccc2nc(-n3nc(C)c4c3-c3ccccc3C4=O)sc2c1 | Staphylococcus aureus | microbial growth | well diffusion | NCIM5021 | 1000 µg/mL | inhibition zone | 12 mm |
| Cn1c(=O)c(F)c(Nc2ccc(I)cc2F)c2c(=O)n(C[C@@H](O)CO)cnc21 | Staphylococcus aureus | microbial growth |  | NCTC8325 |  | MIC | > 30 µM |
| CC(C)Cc1nn(-c2nc3ccc(Br)cc3s2)c2c1C(=O)c1ccccc1-2 | Staphylococcus aureus | microbial growth | well diffusion | NCIM5021 | 1000 µg/mL | inhibition zone | 21 mm |
| CCS(=O)(=O)Nc1ccc2c(c1)/C(=C(/Nc1ccc(CN3CCCCC3)cc1)c1ccccc1)C(=O)N2 | Staphylococcus aureus | microbial growth |  | NCTC8325 |  | MIC | > 30 µM |
| COc1ccc2nc(-n3nc(CC(C)C)c4c3-c3ccccc3C4=O)sc2c1 | Staphylococcus aureus | microbial growth | well diffusion | NCIM5021 | 500 µg/mL | inhibition zone | 12 mm |
| Cc1ccc(C(C)C)cc1OCc1cn(-c2ccc(F)cc2)nn1 | Escherichia coli | microbial growth | broth dilution | ATCC25922 |  | IC50 | 1580 µg/mL (≈ 4860 µM) |
| Cc1nn(-c2nc3ccccc3s2)c2c1C(=O)c1ccccc1-2 | Staphylococcus aureus | microbial growth | well diffusion | NCIM5021 | 500 µg/mL | inhibition zone | 11 mm |
| O=C1NC(=S)N/C1=C\c1ccc(-c2ccc(N(c3ccccc3)c3ccccc3)cc2)c2ccccc12 | Micrococcus luteus | microbial killing | broth dilution | ATCC10240 |  | MBC | > 1000 µg/mL |
| Cc1ccc2nc(-n3nc(CC(C)C)c4c3-c3ccccc3C4=O)sc2c1 | Staphylococcus aureus | microbial growth | well diffusion | NCIM5021 | 1000 µg/mL | inhibition zone | 14 mm |
| C[C@@H](Oc1cc(-c2cnn(C3CCNCC3)c2)cnc1N)c1c(Cl)ccc(F)c1Cl | Staphylococcus aureus | microbial growth |  | NCTC8325 |  | MIC | > 30 µM |
| O=C1C=C(OCc2cn(-c3ccc(Cl)cc3)nn2)C(=O)c2ccccc21 | Escherichia coli | microbial growth | broth dilution | ATCC25922 |  | IC50 | 306 µg/mL (≈ 836 µM) |
| Clc1ccc(Nc2nnc(Cc3ccncc3)c3ccccc23)cc1 | Staphylococcus aureus | microbial growth |  | NCTC8325 |  | MIC | > 30 µM |
| O=C1C=C(OCc2cn(-c3ccc(F)cc3)nn2)C(=O)c2ccccc21 | Escherichia coli | microbial growth | broth dilution | ATCC25922 |  | IC50 | 165 µg/mL (≈ 472 µM) |
| O=C1NC(=S)S/C1=C\c1c2ccccc2c(-c2ccc(N(c3ccccc3)c3ccccc3)cc2)c2ccccc12 | Micrococcus luteus | microbial killing | broth dilution | ATCC10240 |  | MBC | > 1000 µg/mL |
| N#CC(=C(/N)Sc1ccccc1N)/C(C#N)=C(\N)Sc1ccccc1N | Staphylococcus aureus | microbial growth |  | NCTC8325 |  | MIC | > 30 µM |
| O=C(O)CN1C(=O)/C(=C/c2ccc(-c3ccc(N(c4ccccc4)c4ccccc4)cc3)cc2)SC1=S | Micrococcus luteus | microbial killing | broth dilution | ATCC10240 |  | MBC | 31.3 µg/mL (≈ 59.9 µM) |
| C=CC(=O)Nc1cccc(Oc2nc(Nc3ccc(N4CCN(C)CC4)cc3)ncc2Cl)c1 | Staphylococcus aureus | microbial growth |  | NCTC8325 |  | MIC | > 30 µM |
